Measured values gathered from unrelated publications.
Lines come from different studies, so protocols differ.
Cell line: A549
Observed: cell growth or viability

| Compound | test | conditions | IC50 |
| --- | --- | --- | --- |
| CN1C(=O)/C(=N\NC(=O)c2cc3ccccc3[nH]2)c2cc(Br)ccc21 | – | – | 1.49 µM |
| CN(C)CCCn1cccc1/C=N/NC(=O)Nc1cc2c(Nc3ccc(F)c(Cl)c3)ncnc2cc1O[C@H]1CCOC1 | MTT | 72 h | 6.17 µM |
| O=C(NC(=S)N1CCCCC1)c1ccc2ccccc2c1 | – | 48 h | 5.95 µM |
| O=C(NNC(=O)c1ccc(Nc2nccc(-c3ccccn3)n2)cc1)NC1CCCC1 | MTT | – | > 40 µM |
| Cc1ccc(C)n1-c1ccc(-c2nnc(-c3ccccc3Cl)[nH]2)cc1 | MTT | 72 h | 228 µM |
| COc1cc(N(C)CCN(C)C)c(NC(=O)C=C(C)C)cc1Nc1nc(N2CCc3sccc3C2)c2sccc2n1 | MTT | – | 27.9 µM |
| CC1=C(O)C(=O)C=C2C1=CC=C1[C@@]2(C)CC[C@@]2(C)[C@@H]3C[C@](C)(C(=O)OCCCCCCCCO)CC[C@]3(C)CC[C@]12C | MTT | 48 h | 4.13 µM |
| COc1nc(OCc2cccc(-c3ccccc3)c2C)ccc1CNCCNC(C)=O | MTT | – | 4.6 µM |
| COc1c(C)cnc(COc2ccc(NC(=O)Nc3ccc(F)cc3)cc2)c1C | MTT | 72 h | 13.2 µM |
| CCNC(=O)NNC(=O)c1ccc(Nc2nccc(-c3ccc(Cl)cc3)n2)cc1 | MTT | 24 h | > 40 µM |
| COc1ccnc(COc2ccc(NC(=O)Nc3ccc(Cl)cc3)cc2)c1OC | MTT | 72 h | 10.4 µM |
| COc1cccc2c1C(=O)c1c(O)c3c(c(O)c1C2=O)C[C@@](O)(C(=O)CO)C[C@@H]3O[C@H]1C[C@H](N)[C@H](O)[C@H](C)O1 | MTT | 48 h | 2.42 µM |
| C=CC(=O)N1CCC[C@@H](n2nc(-c3ccc(Oc4ccccc4)cc3)c3c(N)ncnc32)C1 | – | – | > 10 µM |
| CCN(CC)C(=S)NC(=O)c1ccc2ccccc2c1 | – | 48 h | 4.76 µM |
| COc1ccccc1NCC(O)COc1cccc2[nH]c3ccccc3c12 (stereo not drawn) | CCK-8 | 72 h | 86.8 µM |
| COc1cc(Nc2nccc(-c3cnn4nc(OC)ccc34)n2)cc(C(F)(F)F)c1 | ATP luminescence | – | 0.47 µM |
| O=C(O)c1ccc(-n2nc(-c3ccccc3O)nc2-c2ccccc2O)cc1 | MTT | 72 h | 12.1 µM |
| CCOc1cc(OCC)cc(C(=O)O[C@@H]2CN3Cc4c(cc5c(c4OC)OCO5)[C@@]24C=C[C@H](OC)C[C@@H]34)c1 | WST-1 | – | > 10 µM |
| COc1c(C)c(OS(=O)(=O)c2ccc3ccccc3c2)c(C)c(OS(=O)(=O)c2ccc3ccccc3c2)c1C(=O)/C=C/c1ccccc1 | SRB | 72 h | > 50 µM |

| Compound | test | conditions | IC50 |
| --- | --- | --- | --- |
| OCc1ccc2c(c1C#Cc1ccc(O)cc1)C(c1ccc(O)cc1)(c1ccc(O)cc1)c1cc(O)ccc1-2 | MTT | 48 h | > 50 µM |
| COc1ccc(-c2nc(C(=O)Nc3nnc(-c4cc5ccccc5[nH]4)s3)cc3c2[nH]c2ccccc23)cc1 | MTT | 72 h | 2.82 µM |
| Cc1ccc(NC(=O)NNC(=O)c2ccc(Nc3nccc(-c4cccnc4)n3)cc2)cc1 | MTT | 24 h | 8.38 µM |
| COc1ccc(-c2nn(-c3ccc(S(C)(=O)=O)cc3)cc2C=N/N=c2\[nH]c(-c3ccc([N+](=O)[O-])cc3)cs2)cc1 | MTT | 48 h | 4.03 µM |
| O=C1Nc2ccccc2/C1=N/NC(=O)c1cc2ccccc2[nH]1 | – | – | 13 µM |
| COc1cc2ncnc(Nc3ccc(F)c(Cl)c3)c2cc1NC(=O)N/N=C/CN1CCCCC1 | MTT | 72 h | 5.63 µM |
| COC(=O)/C=C/C=C/c1ccc2c(c1)OCO2 | SRB | – | 162 µM |
| C=CC(=O)Nc1cc(Nc2nc(N3CCc4sccc4C3)c3cccnc3n2)c(OC)cc1N1CCN(CCO)CC1 | MTT | – | 5.31 µM |
| CN1CCN(CCn2cccc2/C=N/NC(=O)Nc2cc3c(Nc4ccc(F)c(Cl)c4)ncnc3cc2O[C@H]2CCOC2)CC1 | MTT | 72 h | 3.02 µM |
| COc1ccccc1OCCN(C)CC(O)COc1cccc2[nH]c3ccccc3c12 (stereo not drawn) | CCK-8 | 72 h | 33.3 µM |
| NNc1nc(NCc2ccccc2)nc(Nc2ccc(Br)cc2)n1 | SRB | 72 h | > 30 µM |
| CCN(CC)CCn1cccc1/C=N/NC(=O)Nc1cc2c(Nc3ccc(F)c(Cl)c3)ncnc2cc1O[C@H]1CCOC1 | MTT | 72 h | 1.59 µM |
| CCCNc1nc(NCCC)nc(Nc2ccc(Br)cc2)n1 | SRB | 72 h | 16.1 µM |
| COc1cc(CNC(=O)C[C@H](C)CCC=C(C)C)ccc1OCc1cn(-c2ccc(Cl)cc2)nn1 | SRB | 48 h | 10.6 µM |
| COc1ccccc1/C=C/CNCC(O)COc1cccc2c1[nH]c1ccccc12 (stereo not drawn) | CCK-8 | 72 h | 11.2 µM |
| CCC(=O)Nc1cc(Nc2nc(N3CCOCC3)c3sccc3n2)c(OC)cc1N(C)CCN(C)C | MTT | – | > 50 µM |
| CCN(CC)C/C=N/NC(=O)Nc1cc2c(Nc3ccc(F)c(Cl)c3)ncnc2cc1O[C@H]1CCOC1 | MTT | 72 h | 4.32 µM |
| C=C(Cl)C(=O)Nc1cc(Nc2nc(N3CCSCC3)c3sccc3n2)c(OC)cc1N(C)CCN(C)C | MTT | – | 0.098 µM |
| Oc1ncnc2cc(Nc3nc(-c4ccc(F)cc4)cs3)ccc12 | MTT | – | 19 µM |

| Compound | test | conditions | IC50 |
| --- | --- | --- | --- |
| O=C1Nc2ccc(Cl)cc2/C1=N/NC(=O)c1cc2ccccc2[nH]1 | – | – | 19.7 µM |
| Cc1ccc(-c2csc(Nc3ccc4c(O)ncnc4c3)n2)cc1 | MTT | – | 27 µM |
| COc1cc2ncnc(Nc3ccc(F)c(Cl)c3)c2cc1NC(=O)N/N=C/c1cccn1CCCN1CCOCC1 | MTT | 72 h | 1.86 µM |
| COc1cccc2c1C(=O)c1c(O)c3c(c(O)c1C2=O)C[C@@](O)(C(=O)CO)C[C@@H]3O[C@H]1C[C@H](N)[C@H](O)[C@H](C)O1 | – | 48 h | 0.56 µM |
| CCN(CC)CCCn1cccc1/C=N/NC(=O)Nc1cc2c(Nc3ccc(F)c(Cl)c3)ncnc2cc1O[C@H]1CCOC1 | MTT | 72 h | 2.36 µM |
| COc1c(C)cnc(COc2ccc(NC(=O)Nc3ccc(Cl)c(C(F)(F)F)c3)cc2)c1C | MTT | 72 h | 6.63 µM |
| COc1ccccc1CNCC(O)COc1cccc2[nH]c3ccccc3c12 (stereo not drawn) | CCK-8 | 72 h | 13.9 µM |
| COc1ccc(NC(=O)Nc2ccc(OCc3nccc(OCC(F)(F)F)c3C)cc2)cc1 | MTT | 72 h | 12.5 µM |
| C=C(Cl)C(=O)Nc1cc(Nc2nc(N3CCc4sccc4C3)c3sccc3n2)c(OC)cc1N(C)CCN(C)C | MTT | – | 1.51 µM |
| COc1ccnc(COc2ccc(NC(=O)Nc3ccc(F)cc3)cc2)c1OC | MTT | 72 h | 23.3 µM |
| COc1cccc(/C=C2\SC(=S)N(CC(=O)Nc3ccccc3)C2=O)c1 | MTT | – | 32 µM |
| CC1=C(O)C(=O)C=C2C1=CC=C1[C@@]2(C)CC[C@@]2(C)[C@@H]3C[C@](C)(C(=O)OCCCBr)CC[C@]3(C)CC[C@]12C | MTT | 48 h | 4.95 µM |
| COc1ccccc1/C=C/CNCC(O)COc1ccncc1 (stereo not drawn) | CCK-8 | 72 h | > 100 µM |
| COc1cccc2c1C(=O)c1c(O)c3c(c(O)c1C2=O)C[C@@](O)(C(=O)CO)C[C@@H]3O[C@H]1C[C@H](N)[C@H](O)[C@H](C)O1 | SRB | – | 0.62 µM |
| O=C(NC(=S)Nc1ccc([N+](=O)[O-])cc1)c1ccc2ccccc2c1 | – | 48 h | 5.24 µM |
| C=C(Cl)C(=O)Nc1cc(Nc2nc(Nc3cnn(C)c3)c3sccc3n2)c(OC)cc1N1CCN(C)CC1 | MTT | – | 0.655 µM |
| CCN(CC)CCNC(=O)c1c(C)[nH]c(/C=C2\C(=O)Nc3ccc(F)cc32)c1C | – | – | 3.06 µM |
| C=C(Cl)C(=O)Nc1cc(Nc2nc(Nc3cnn(C)c3)c3sccc3n2)c(OC)cc1N(C)CCN(C)C | MTT | – | 0.441 µM |
| Cc1ccc(NC(=O)CSc2nnc(Cn3cnc4c3c(=O)n(C)c(=O)n4C)n2-c2ccccc2)c(C)c1 | MTT | – | 7.39 µM |
